Bioassay records (PubChem BioAssay)
LYP act: LYP (human) phosphatase activation. recombinant LYP, DiFMUP fluorescence; 0 = plate median, 100 = signal doubled. activation, % at 2 µM. hit rate 0.11% among 96,000;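 active = activation at 2 µM above a set limit, the mean plus 5 SD, cut at about 37% in these data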
Target sequence (Q9Y2R2 whole entry, looked up): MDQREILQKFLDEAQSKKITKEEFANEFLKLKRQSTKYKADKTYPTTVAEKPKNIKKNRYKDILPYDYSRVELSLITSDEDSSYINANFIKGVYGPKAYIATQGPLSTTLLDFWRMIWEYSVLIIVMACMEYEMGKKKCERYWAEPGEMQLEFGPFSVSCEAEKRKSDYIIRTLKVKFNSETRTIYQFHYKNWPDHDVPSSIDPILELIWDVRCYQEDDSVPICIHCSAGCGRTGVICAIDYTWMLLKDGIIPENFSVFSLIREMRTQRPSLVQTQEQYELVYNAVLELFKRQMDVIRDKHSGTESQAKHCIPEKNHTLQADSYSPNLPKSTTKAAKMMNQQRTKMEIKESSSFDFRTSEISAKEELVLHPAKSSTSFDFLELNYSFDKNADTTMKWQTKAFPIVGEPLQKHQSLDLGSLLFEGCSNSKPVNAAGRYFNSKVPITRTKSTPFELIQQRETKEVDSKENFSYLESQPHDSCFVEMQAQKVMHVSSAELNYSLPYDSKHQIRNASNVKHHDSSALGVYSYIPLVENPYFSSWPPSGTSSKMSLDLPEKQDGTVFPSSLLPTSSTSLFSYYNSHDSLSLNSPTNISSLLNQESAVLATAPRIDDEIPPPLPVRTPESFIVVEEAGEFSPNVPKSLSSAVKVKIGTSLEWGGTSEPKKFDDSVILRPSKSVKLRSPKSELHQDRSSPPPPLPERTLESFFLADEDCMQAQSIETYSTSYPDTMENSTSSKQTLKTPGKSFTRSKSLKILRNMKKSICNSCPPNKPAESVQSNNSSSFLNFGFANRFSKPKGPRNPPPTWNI
PTK2B oligo ant: antagonists of human Pyk2 oligomerization; Q14289; Q293 cells, Pyk2 FERM NanoBiT luminescence; active compounds read low; z-score (the deposit names both 25 µM and 10 µM); hit rate 0.83% among 99,000; AID 1347419;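 active = Z-score of -3 or lower, scaled per plate to the spread of control and sample wells; inactive = z-score above -3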;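 note: negative z-score means lost luminescence so less FERM oligomerization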
HIV Rev-RRE inh: disrupts HIV-1 Rev binding to RRE RNA; P05866; Rev peptide-RRE RNA binding, FRET; inhibition, % at 8 µM; hit rate 0.79% among 97,000; AID 704;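 active = inhibition above the screen-wide mean plus 3 SD, cut at about 35% in these data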
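assay system = Cy5-tagged RRE RNA duplex with fluorescein-tagged Rev peptide | incubation = 5 + 15 min at 25 °C | also added = labelled Rev peptide | measure = % inhibition of FRET ratio versus controls | benchmarks = DMSO wells as 0% and neomycin B wells as 100% inhibition | measured by = FRET fluorescence readout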
LYP inh 2: blocks human PTPN22 phosphatase activity. Q9Y2R2. recombinant LYP catalytic domain, DiFMUP fluorescence. inhibition, % at 2 µM. hit rate 0.21% among 96,000. AID 640;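 active = inhibition at 2 µM at or above a set limit, the screen mean plus 3 SD, cut at about 24% in these data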
Of the large screens only hits and unclear results are named; the others gave an inactive call; [ ] = remark or other dose. Hits are enriched below; roughly 1.8% of the tested compounds scored in any of these assays.

c1ccc(C2=Nn3c(nnc3-c3cc(-c4ccccc4)n[nH]3)SC2)cc1	PTK2B oligo ant -3.26
Cc1ccc(C(c2nnnn2CC2CCCO2)N2CCN(c3cccc(C)c3C)CC2)cc1 (configuration not stated)	PTK2B oligo ant -3.44
C=CCc1c(C)nc(C)nc1N/N=C/c1ccccc1O	HIV Rev-RRE inh 41.1
Cc1ccc(S(=O)(=O)N2CCCN(S(=O)(=O)c3ccc4c(c3)OCCO4)CC2)cc1	PTK2B oligo ant -3.01
COC(=O)c1ccc(Cl)c(-c2ccc(/C=N/NC(=O)Nc3ccccc3)o2)c1	PTK2B oligo ant -3.17
COC(=O)c1ccc(NC(=O)C2CCCCC2C(=O)O)cc1 (configuration not stated)	none
N#Cc1c(N)nc2c3c(sc(=N)c2c1N)NC(=O)CC3c1ccccc1 (configuration not stated)	HIV Rev-RRE inh 48.8
CN(C)c1ccc(C(=O)c2ccccc2)cc1	none
CCCCNC1C(CC)C(CCC)C(C#N)(C#N)C1(C#N)C#N (configuration not stated)	none
Cc1cc2cc(CN(C(=O)C3CC3)C3CCCC3)c3nnnn3c2cc1C	none (no result: LYP act, HIV Rev-RRE inh, LYP inh 2)
Cc1cccc(CN2C(=O)N/C(=C/c3cc(C)n(-c4cc(C)ccn4)c3C)C2=O)c1	none
COc1cccc(N(CC(=O)Nc2ccc3c(c2)OCO3)S(=O)(=O)c2ccccc2)c1	PTK2B oligo ant -3.07
Nc1c(N2CCOCC2)cc(Cl)c2nonc12	none
CCn1c(N)c(C(=O)NC)sc1=S	none (no result: LYP act, HIV Rev-RRE inh, LYP inh 2)
CCN1C=CC2=C(C#N)C(N)C(C#N)(C#N)C(c3ccccc3C(F)(F)F)C2C1 (configuration not stated)	HIV Rev-RRE inh 58
O=[N+]([O-])c1cc(/C=N\Nc2nccs2)ccc1O	LYP inh 2 39.7 (no result: PTK2B oligo ant)
Cc1ccc(-c2cc(C(F)F)nc(NCc3cccnc3)n2)cc1	PTK2B oligo ant -3.62
CCOC(=O)c1ccc(NC(=O)CN(c2ccc(C)cc2)S(=O)(=O)c2c(C)n[nH]c2C)cc1	PTK2B oligo ant -3.38
CC(C)(C)c1cc(-c2ccco2)c(C#N)c(SCC#N)n1	none
O=C(Nc1nc(-c2ccc(S(=O)(=O)N3CCOCC3)cc2)cs1)c1ccccc1	none (no result: PTK2B oligo ant)
O=C(Nc1nc(-c2nc3ccccc3s2)cs1)c1ccc(S(=O)(=O)N2CCOCC2)cc1	PTK2B oligo ant -3.6
O=C1c2ccccc2C(=O)N1CCCCN1CCN(CCCCN2C(=O)c3ccccc3C2=O)CC1	none (no result: PTK2B oligo ant)
CC1=C(C(=O)OC2CCCCC2)C(c2ccc(C)o2)C2=C(CCCC2=O)N1 (configuration not stated)	none
CCCCc1ccc(C2C(C#N)=C(N)SC(N)=C2C#N)s1	HIV Rev-RRE inh 66.0 (no result: PTK2B oligo ant)
Cc1nc2ccc(NC(=O)c3ccc(S(=O)(=O)N4CCOCC4)cc3)cc2s1	none
NS(=O)(=O)c1ccc(NC(=O)COC(=O)CCNC(=O)NC23CC4CC(CC(C4)C2)C3)cc1	none
N#Cc1c(N)nc2c3c(sc(=N)c2c1N)NC(=O)CC3c1c(F)cccc1Cl (configuration not stated)	none
COc1ccc(NC(=O)CSc2nnc(-c3cccs3)n2C)cc1OC	none (no result: LYP act, HIV Rev-RRE inh, LYP inh 2)
N#CC1=C(N)SC(N)=C(C#N)C1CCC1CCCCC1	HIV Rev-RRE inh 67.6 (no result: PTK2B oligo ant)
Cc1ccc(/C(C#N)=C\c2ccc(N3CCOCC3)o2)cc1	HIV Rev-RRE inh 95.6[fluorescence artefact?]
CCOC(=O)c1ccc(S(=O)(=O)Nc2ccc3cn[nH]c3c2)cc1	PTK2B oligo ant -3.01
COc1ccc(NC(=O)CSc2nc3c(c(-c4cccs4)c2C#N)CN(C)CC3)cc1OC	HIV Rev-RRE inh 63
Cc1ccc2nc(/C(C#N)=C\c3ccc(N4CCOCC4)o3)[nH]c2c1	HIV Rev-RRE inh 135.3[fluorescence artefact?]
CC1Cc2ccccc2N1C(=O)CSc1nnc(-c2ccccc2)c(-c2ccccc2)n1 (configuration not stated)	none
N#Cc1c(-c2ccccc2)cc(-c2ccco2)c(C#N)c1N	HIV Rev-RRE inh 36.8 (no result: PTK2B oligo ant)
Cc1cc(C)n(-c2nc(Nc3ccccc3C)nc(-n3nc(C)cc3C)n2)n1	none (no result: PTK2B oligo ant)
CC1=NOC(=O)/C1=C/c1ccc(-c2ccc(Cl)cc2)o1	none
COC(=O)c1sccc1-c1ccc(/C=N/OC(=O)c2ccccc2)o1	none
CC1=C(C(=O)OC2CCCCC2)C(c2ccco2)C2=C(CC(C)(C)CC2=O)N1 (configuration not stated)	PTK2B oligo ant -3.34
CC(OC(=O)c1ccco1)C(=O)NC1CCCCC1 (configuration not stated)	LYP inh 2 28
CCOC(=O)c1cn(-c2nc(-c3ccc(Cl)c(Cl)c3)cs2)c2c(F)c(N3CCOCC3)c(F)cc2c1=O	LYP inh 2 28.2
CCN1C=C(Cc2ccccc2C)C2=C(C1)C(c1ccccc1C)C(C#N)=C(N)O2 (configuration not stated)	none
CCOc1ccc(NC(=O)Cn2cc(C(=O)c3ccco3)c3ccccc32)cc1	none
CCOc1ccc(C(=O)NCc2cccnc2)cc1	none
COc1ccc(-c2ccc(SCC(=O)N3c4ccccc4CC3C)nn2)cc1OC (configuration not stated)	PTK2B oligo ant -3.22
CN1CCN(NC(=O)c2cccc(Br)c2)CC1	none (no result: LYP act, HIV Rev-RRE inh, LYP inh 2)
CCOC(=O)CC(=O)CSc1[nH]c(=O)cc(C)c1C#N	none
CS(=O)(=O)N(CC(=O)N1CCN(c2ccccc2)CC1)c1ccc(Cl)c(C(F)(F)F)c1	none
C/C(=N\NC(=O)COc1ccc(C)cc1C(C)C)c1ccc(-n2ccnc2)cc1	none (no result: LYP act, HIV Rev-RRE inh, LYP inh 2)
NC(=O)C1CCN(C(c2ccccc2Cl)c2nnnn2CC2CCCO2)CC1 (configuration not stated)	LYP inh 2 29.0
O=C(Nc1ccccn1)C(NS(=O)(=O)c1cccc2nsnc12)c1ccccc1 (configuration not stated)	none
COc1ccc(-c2nc3c(c(=O)[nH]c(=O)n3Cc3ccccc3)n2Cc2ccccc2)cc1	PTK2B oligo ant -3.1
COc1cccc(CNCc2ccc(SC)cc2)c1OC	none
COc1ccc(C(c2nnnn2Cc2ccc(F)cc2)N2CCN(c3ccccc3)CC2)cc1 (configuration not stated)	PTK2B oligo ant -3.4
O=C1CCC([N+](=O)[O-])C(c2ccc(Cl)cc2)N1 (configuration not stated)	none
CC(=O)Nn1c(-c2ccccc2)cc2ccccc21	none
Clc1cccc2sc(-c3nnc(-c4ccccc4)o3)c(Cl)c12	none
COc1ccc(C2CC(c3ccccc3)Nc3nc(NC(=O)c4ccco4)nn32)cc1 (configuration not stated)	PTK2B oligo ant -3.7
COc1cccc(C(=O)Nc2nc(-c3ccc(S(=O)(=O)N4CCOCC4)cc3)cs2)c1	PTK2B oligo ant -3.3
COCCn1cnnc1SCC(=O)c1ccc(S(=O)(=O)N2CCCC2)cc1	none (no result: LYP act, HIV Rev-RRE inh, LYP inh 2)
Clc1ccc(-c2cn3nc4c(nc3n2)CCCC4)cc1	HIV Rev-RRE inh 38
COC(=O)CSc1nnc(CNc2ccc(Cl)cc2)n1-c1ccccc1	none
CC(=O)c1cc(NC(=O)c2cccc(C(F)(F)F)c2)c(=O)oc1/C=C/N(C)C	HIV Rev-RRE inh 127.0[fluorescence artefact?]
CN(C)c1ccc(/C=c2\sc3n(c2=O)CCCN=3)cc1	HIV Rev-RRE inh 36.5
Nc1nncn1C(=O)CCc1ccccc1	none
FC(F)(F)c1cc(-c2ccc(Cl)cc2)nc(NCc2cccnc2)n1	PTK2B oligo ant -3.02
CC(C)OCCCn1c(=N)c(C(N)=S)cc2c(=O)n3ccccc3nc21	HIV Rev-RRE inh 65.7
CCCCOc1cccc(C(=O)NNC(=S)NC2CCCCC2)c1	none (no result: LYP act, LYP inh 2)
CCCCn1nc(NC(=O)c2cccs2)c2cc3ccccc3nc21	PTK2B oligo ant -3.15
